Legend:
[1] = Inhibition of dog kidney Na+K+-ATPase assessed as hydrolysis of [32P]ATP; parameters: species or system Canis lupus familiaris
In short: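 Dog kidney Na+,K+-ATPase, isolated and purified by the Jørgensen method. Enzyme activity was read as % hydrolysis of 32P-ATP with versus without test compound. IC50 was obtained by nonlinear least-squares curve fitting, as the mean of two or three experiments.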

[2] = Therapeutic index, ratio of lethal dose to ED80 for inotropic activity in guinea pig; format: organism-based, Cavia porcellus; conditions: in vivo
In short: (§1)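 Anesthetized guinea pigs with a jugular vein cannula and an intubated trachea for spontaneous respiration. After stabilization, drug was infused iv at 0.16 mL/min until death or for up to 90 min. Vehicle was DMSO diluted in physiological solution to 1% DMSO final. Read-out was +dP/dt_max. ED80 (dose raising +dP/dt_max by 80%) came from the dose–response, and the doses giving maximum inotropy and death were recorded, giving the lethal dose/ED80 ratio.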

[3] = system: Cavia porcellus; assay: Positive inotropic activity in guinea pig atria assessed as increase in […] at 0.16 ml/min, iv; format: functional
[4] = species on record: Cavia porcellus; assay: Positive inotropic activity in electrically driven guinea pig atria assessed as maximal concentration required to increase in […]; format: functional
[5] = system: Cavia porcellus; assay: Positive inotropic activity in iv dosed guinea pig atria assessed as concentration required to increase in […]; format: functional
[6] = system: Cavia porcellus; assay: Toxicity in guinea pig assessed as death at 0.16 ml/min, iv up to 90 mins; format: organism-based; conditions: in vivo, 1.5 h; in short: as §1

Row | Compound | IC50 [1] [µM] | selectivity ratio [2] | Emax [3] [%] | Activity [4] [µM/g] | ED80 [5] [µM/g] | Activity [6]
1 | C[C@]12CC/C(=N\OCCN)C[C@@H]1/C(=N/O)C[C@@H]1[C@@H]2CC[C@]2(C)C(=O)CC[C@@H]12.Cl | 0.024 | 11 | 180 | 4.3 | 0.84 | –
2 | CNCCCO/N=C1\CC[C@@]2(C)[C@H](C1)[C@@H](CO)C[C@@H]1[C@@H]2CC[C@]2(C)C(=O)CC[C@@H]12.Cl | 0.69 | 28 | 263 | 9 | 1.5 | –
3 | CNCCCO/N=C1\CC[C@@]2(C)[C@H](C1)[C@@H](NC=O)C[C@@H]1[C@@H]2CC[C@]2(C)C(=O)CC[C@@H]12.Cl | 1.1 | 47 | 177 | 2.8 | 0.93 | –
4 | CO[C@H]1C[C@@H]2[C@H](CC[C@]3(C)C(=O)CC[C@@H]23)[C@@]2(C)CC/C(=N\OCCN)C[C@H]12.Cl | 0.71 | 9 | 167 | 18 | 4.3 | –
5 | C[C@]12CC/C(=N\O[C@@H]3CCNC3)C[C@@H]1C(=C(F)F)C[C@@H]1[C@@H]2CC[C@]2(C)C(=O)CC[C@@H]12.Cl | 0.021 | – | 244 | 18 | 6.7 | Non-toxic
6 | C#C[C@H]1C[C@@H]2[C@H](CC[C@]3(C)C(=O)CC[C@@H]23)[C@@]2(C)CC/C(=N\O[C@@H]3CCNC3)C[C@H]12.Cl | 0.11 | – | 147 | 6 | 3.7 | Non-toxic
7 | C[C@]12CC/C(=N\O[C@@H]3CCNC3)C[C@@H]1[C@@H](NC=O)C[C@@H]1[C@@H]2CC[C@]2(C)C(=O)CC[C@@H]12.Cl | 0.041 | 11 | 142 | 6 | 1.6 | –
8 | C[C@]12CC/C(=N\OCCN)C[C@@H]1[C@@H](NC=O)C[C@@H]1[C@@H]2CC[C@]2(C)C(=O)CC[C@@H]12.O=C(O)/C=C/C(=O)O | 0.16 | 33 | 174 | 27 | 2 | –
9 | COC(=O)[C@H]1C[C@@H]2[C@H](CC[C@]3(C)C(=O)CC[C@@H]23)[C@@]2(C)CC/C(=N\O[C@@H]3CCNC3)C[C@H]12.Cl | 0.16 | – | 164 | 23 | 11 | Non-toxic
10 | C[C@]12CC/C(=N\O[C@@H]3CCNC3)C[C@@H]1[C@@H](C(N)=O)C[C@@H]1[C@@H]2CC[C@]2(C)C(=O)CC[C@@H]12.Cl | 0.14 | – | 109 | 8.8 | 2.2 | Non-toxic
11 | C[C@H]1C[C@@H]2[C@H](CC[C@]3(C)C(=O)CC[C@@H]23)[C@@]2(C)CC/C(=N\OCCN)C[C@H]12.Cl | 0.3 | – | 203 | 5.8 | 3.1 | Non-toxic
12 | C[C@]12CC/C(=N\O[C@@H]3CCNC3)C[C@@H]1/C(=N/O)C[C@@H]1[C@@H]2CC[C@]2(C)C(=O)CC[C@@H]12.Cl | 0.016 | – | 144 | 4.3 | 1.5 | Non-toxic
13 | CO/N=C1\C[C@@H]2[C@H](CC[C@]3(C)C(=O)CC[C@@H]23)[C@@]2(C)CC/C(=N\OCCN)C[C@H]12.Cl | 0.017 | – | 183 | 5.8 | 2.4 | Non-toxic
14 | CNCCCO/N=C1\CC[C@@]2(C)[C@H](C1)[C@@H](C)C[C@@H]1[C@@H]2CC[C@]2(C)C(=O)CC[C@@H]12.Cl | 0.91 | – | 213 | 18 | 8.1 | Non-toxic
15 | CNCCCO/N=C1\CC[C@@]2(C)[C@H](C1)/C(=N/O)C[C@@H]1[C@@H]2CC[C@]2(C)C(=O)CC[C@@H]12.Cl | 0.2 | – | 158 | 15 | 7.1 | Non-toxic
16 | C[C@]12CC/C(=N\OCCN)C[C@@H]1[C@@H](CCO)C[C@@H]1[C@@H]2CC[C@]2(C)C(=O)CC[C@@H]12.Cl | 0.32 | 23 | 238 | 17 | 2.5 | –
17 | C[C@]12CC/C(=N\OCCN)C[C@@H]1[C@@H](O[N+](=O)[O-])C[C@@H]1[C@@H]2CC[C@]2(C)C(=O)CC[C@@H]12.O=C(O)/C=C/C(=O)O | 0.33 | 8 | 172 | 9.8 | 3.6 | –
18 | C[C@H]1O[C@@H](O[C@H]2[C@@H](O)C[C@H](O[C@H]3[C@@H](O)C[C@H](O[C@H]4CC[C@@]5(C)[C@H](CC[C@@H]6[C@@H]5C[C@@H](O)[C@]5(C)[C@@H](C7=CC(=O)OC7)CC[C@]65O)C4)O[C@@H]3C)O[C@@H]2C)C[C@H](O)[C@@H]1O [DIGOXIN] | 0.31 | 3.2 | – | 0.97 | 0.41 | Toxic
19 | C#C[C@H]1C[C@@H]2[C@H](CC[C@]3(C)C(=O)CC[C@@H]23)[C@@]2(C)CC/C(=N\OCCN)C[C@H]12.Cl | 0.2 | – | 163 | 9.9 | 4.6 | Non-toxic
20 | C[C@]12CC/C(=N\OCCN)C[C@@H]1[C@@H](CO)C[C@@H]1[C@@H]2CC[C@]2(C)C(=O)CC[C@@H]12.Cl | 0.18 | – | 166 | 7.4 | 1.8 | Non-toxic
21 | COC[C@H]1C[C@@H]2[C@H](CC[C@]3(C)C(=O)CC[C@@H]23)[C@@]2(C)CC/C(=N\O[C@@H]3CCNC3)C[C@H]12.O=C(O)/C=C/C(=O)O | 0.32 | – | 201 | 12 | 6.8 | Non-toxic
22 | C[C@]12CC/C(=N\O[C@@H]3CCNC3)C[C@@H]1[C@@H](CCO)C[C@@H]1[C@@H]2CC[C@]2(C)C(=O)CC[C@@H]12.Cl | 0.058 | – | 183 | 5.1 | 1.9 | Non-toxic

Source: ChEMBL document CHEMBL1165977, “Novel analogues of Istaroxime, a potent inhibitor of Na(+),K(+)-ATPase: Synthesis, structure-activity relationship and 3D-quantitative structure-activity relationship of derivatives at position 6 on the androstane scaffold” (Bioorg Med Chem, 2010)
